Measurements pooled from the literature.
Effect on: cell growth or viability

The IC50 of `COc1cc(C(=O)c2nc(-c3cccc4[nH]ccc34)cs2)cc(OC)c1OC` is reported as 0.0056 µM (A-375; MTS; 72 h).
`O=C(Nc1ccc(Oc2nc3ccccc3n3cnnc23)cc1)Nc1cccc(Cl)c1` has a viability of 41.2% (MDA-MB-231; MTT; 50 µM, 24 h).
With `C[C@H](N)C(=O)Nc1ccccc1/N=c1\cc(-c2ccc3c(c2)OCO3)oc2ccccc12` the inhibition was 7.31% (MDA-MB-231; CCK-8; 1 µM).
With `O=C(Nc1ccc(Cl)cc1)Nc1ccc(Oc2nc3ccccc3n3cnnc23)cc1` the viability was 77.3% (MDA-MB-231; MTT; 25 µM, 24 h).
The IC50 of `COc1cc(C(=O)c2nc(-c3cccc4[nH]ccc34)c[nH]2)cc2c1OCO2` is reported as 0.0051 µM (A-375; MTS; 72 h).
`O=c1[nH]cc(F)c(=O)[nH]1` has an IC50 of 0.59 µg/mL (C32; SRB; 72 h).
`Cn1nnc2c(C(N)=O)ncn2c1=O` gave an IC50 of 2080 µM (human Astrocyte; MTT).
For `COc1cc(C(=O)c2nc(-c3ccsc3)c[nH]2)cc(OC)c1OC`, the IC50 was 0.0432 µM (A-375; MTS; 72 h).
`COc1cccc(NC(=O)Nc2ccc(Oc3nc4ccccc4n4cnnc34)cc2)c1` has a viability of 32.4% (MDA-MB-231; MTT; 50 µM, 24 h).
`COc1ccc2/c(=N/c3ccccc3NC(=O)CN)cc(-c3ccc4c(c3)OCCO4)oc2c1` gave an inhibition of 12.6% (MDA-MB-231; CCK-8; 1 µM).
The IC50 of `COc1cc(C(=O)c2nc(-c3cccc4[nH]ccc34)c(C)[nH]2)cc(OC)c1OC` is reported as 0.0161 µM (A-375; MTS; 72 h).
The viability of `O=C(NN=Cc1ccc([N+](=O)[O-])s1)C1CC(=O)N(c2ccc(F)cc2F)C1` (stereo not shown) is reported as 4.41% (A-375; MTT; 100 µM, 72 h).
`NCCC(=O)Nc1ccccc1/N=c1\cc(-c2ccc3nc(N)oc3c2)oc2cc(O)ccc12` gave an inhibition of 22% (MDA-MB-231; CCK-8; 1 µM).
With `CN(C)c1cccc(Nc2nc(-c3ccncc3)nc3c2CNCC3)c1` the IC50 was 88.8 µM (A-375; MTT).
For `COc1cccc2c1C(=O)c1c(O)c3c(c(O)c1C2=O)C[C@@](O)(C(=O)CO)C[C@@H]3O[C@H]1C[C@H](N)[C@H](O)[C@H](C)O1`, the IC50 was 0.109 µM (HS27; CCK-8; 72 h).
The inhibition of `N[C@@H](CO)C(=O)Nc1ccccc1/N=c1\cc(-c2ccc3c(c2)OCO3)oc2ccccc12` is reported as 11.7% (MDA-MB-231; CCK-8; 1 µM).
With `COc1cc(C(=O)c2nc(-c3cccc4[nH]nnc34)c[nH]2)cc(OC)c1OC` the IC50 was 0.0632 µM (A-375; MTS; 72 h).
`O=C(Nc1ccccc1/N=c1\cc(-c2ccc3c(c2)OCCO3)oc2cc(F)ccc12)N1CCOCC1` gave an inhibition of 8.63% (MDA-MB-231; CCK-8; 1 µM).
The inhibition of `Cc1nc(Nc2ncc(C(=O)Nc3c(C)cccc3Cl)s2)cc(N2CC[C@H](O)C2)n1` is reported as 11% (SU-DHL-1; ATP luminescence; 10 µM, 72 h).
For `COc1ccc2/c(=N/c3ccccc3NC(=O)[C@@H](N)C(C)(C)C)cc(-c3ccc4c(c3)OCCO4)oc2c1`, the inhibition was 6.88% (MDA-MB-231; CCK-8; 1 µM).
The viability of `CNC(=O)c1cc(Oc2ccc(NC(=O)Nc3ccc(Cl)c(C(F)(F)F)c3)cc2)ccn1` is reported as 70.2% (MDA-MB-231; MTT; 3.125 µM, 24 h).
The inhibition of `Nc1nc2ccc(-c3c/c(=N\c4ccccc4NC(=O)CCN4CCOCC4)c4ccccc4o3)cc2o1` is reported as -0.02% (MDA-MB-231; CCK-8; 1 µM).
For `O=C(Nc1ccccc1)Nc1ccc(Oc2nc3ccccc3n3cnnc23)cc1`, the viability was 41.6% (MDA-MB-231; MTT; 100 µM, 24 h).
The inhibition of `Oc1cccc(-c2nc(N3CCOCC3)c3oc4ncccc4c3n2)c1` is reported as 18.8% (MDA-MB-231; CCK-8; 1 µM).
For `COc1cccc2c1C(=O)c1c(O)c3c(c(O)c1C2=O)C[C@@](O)(C(=O)CO)C[C@@H]3O[C@H]1C[C@H](N)[C@H](O)[C@H](C)O1`, the IC50 was 2.7 µM (MRC5; MTT; 75 h).
